Source: the M2OR odorant receptor database
Positions count from the first letter of the chain named.

Columns and labels:
Details in all cases: stereoisomer not certain
OR4L1 (Homo sapiens) = molecular target: T1, OR4L1 (Homo sapiens) (UniProt Q8NH43)
T1 sequence (whole entry): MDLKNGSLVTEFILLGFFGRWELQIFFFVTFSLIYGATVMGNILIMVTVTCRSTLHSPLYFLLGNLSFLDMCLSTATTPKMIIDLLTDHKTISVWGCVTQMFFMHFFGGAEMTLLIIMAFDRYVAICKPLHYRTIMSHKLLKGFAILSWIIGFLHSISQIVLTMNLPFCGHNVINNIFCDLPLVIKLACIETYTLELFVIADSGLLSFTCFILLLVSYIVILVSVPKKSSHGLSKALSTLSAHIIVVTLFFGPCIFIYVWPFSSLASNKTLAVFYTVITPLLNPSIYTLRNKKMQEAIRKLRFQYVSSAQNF
How it was run: (§1)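 Transient luciferase assays in mammalian cell lines were common, though methods varied by source. The values come from published papers and their supplementary material, with extra details from the original authors when needed. Responsive refers to a measured signal the original authors judged statistically different from baseline, and non-responsive (inactive) to the remainder.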

OR4M1 (Homo sapiens) = molecular target: T2, OR4M1 (Homo sapiens) (UniProt Q8NGD0)
T2 sequence (whole entry): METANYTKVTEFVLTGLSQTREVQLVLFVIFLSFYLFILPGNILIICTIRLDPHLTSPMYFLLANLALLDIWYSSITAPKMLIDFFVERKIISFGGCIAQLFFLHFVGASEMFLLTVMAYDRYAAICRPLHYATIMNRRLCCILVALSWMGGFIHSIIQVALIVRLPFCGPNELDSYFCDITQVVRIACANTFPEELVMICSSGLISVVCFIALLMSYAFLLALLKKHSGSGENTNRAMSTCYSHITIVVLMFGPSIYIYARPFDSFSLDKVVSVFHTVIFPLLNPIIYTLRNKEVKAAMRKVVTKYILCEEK
How it was run: as §1

OR4M2 (Homo sapiens) = molecular target: T3, OR4M2 (Homo sapiens) (UniProt Q8NGB6)
T3 sequence (whole entry): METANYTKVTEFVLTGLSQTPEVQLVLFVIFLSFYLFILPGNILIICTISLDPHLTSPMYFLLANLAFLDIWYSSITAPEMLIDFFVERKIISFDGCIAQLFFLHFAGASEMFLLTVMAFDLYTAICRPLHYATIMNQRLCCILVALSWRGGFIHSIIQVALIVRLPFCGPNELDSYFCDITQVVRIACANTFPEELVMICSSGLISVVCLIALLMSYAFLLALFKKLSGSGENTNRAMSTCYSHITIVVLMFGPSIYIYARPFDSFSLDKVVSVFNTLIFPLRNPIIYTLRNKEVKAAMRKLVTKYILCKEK
How it was run: as §1

OR4M2B (Homo sapiens) = OR4M2B (Homo sapiens) (UniProt A0A0X1KG70)
Sequence of OR4M2B (Homo sapiens) (A0A0X1KG70 whole entry): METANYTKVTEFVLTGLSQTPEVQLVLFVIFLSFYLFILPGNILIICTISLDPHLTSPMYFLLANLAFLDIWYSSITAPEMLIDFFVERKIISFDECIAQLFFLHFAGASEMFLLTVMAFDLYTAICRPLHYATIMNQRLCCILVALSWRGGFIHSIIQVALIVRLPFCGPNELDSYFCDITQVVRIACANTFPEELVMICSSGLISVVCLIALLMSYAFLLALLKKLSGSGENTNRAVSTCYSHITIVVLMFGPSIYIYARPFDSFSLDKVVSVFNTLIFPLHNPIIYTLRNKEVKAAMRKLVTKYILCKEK
How it was run: as §1

OR4N2 (Homo sapiens) = molecular target: T4, OR4N2 (Homo sapiens) (UniProt Q8NGD1)
T4 sequence (whole entry): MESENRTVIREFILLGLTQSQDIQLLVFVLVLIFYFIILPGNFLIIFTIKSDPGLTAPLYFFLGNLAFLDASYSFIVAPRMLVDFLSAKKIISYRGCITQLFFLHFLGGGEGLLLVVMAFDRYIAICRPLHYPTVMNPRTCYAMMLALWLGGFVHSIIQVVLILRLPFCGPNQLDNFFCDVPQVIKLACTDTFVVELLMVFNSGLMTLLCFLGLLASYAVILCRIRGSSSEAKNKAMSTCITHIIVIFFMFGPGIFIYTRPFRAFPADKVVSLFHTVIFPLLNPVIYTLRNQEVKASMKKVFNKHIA
How it was run: as §1

OR4N4 (Homo sapiens) = molecular target: T5, OR4N4 (Homo sapiens) (UniProt Q8N0Y3)
T5 sequence (whole entry): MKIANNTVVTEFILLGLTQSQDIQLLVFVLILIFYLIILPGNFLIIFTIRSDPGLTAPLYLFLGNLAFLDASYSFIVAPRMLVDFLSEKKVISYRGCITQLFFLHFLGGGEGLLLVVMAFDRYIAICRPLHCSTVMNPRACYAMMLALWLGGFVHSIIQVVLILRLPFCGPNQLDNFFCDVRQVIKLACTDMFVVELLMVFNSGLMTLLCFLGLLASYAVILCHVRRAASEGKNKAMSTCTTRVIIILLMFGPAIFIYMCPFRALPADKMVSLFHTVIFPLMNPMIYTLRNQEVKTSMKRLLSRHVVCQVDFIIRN
How it was run: as §1

OR4N4C (Homo sapiens) = OR4N4C (Homo sapiens) (UniProt A0A096LPK9)
Sequence of OR4N4C (Homo sapiens) (A0A096LPK9 whole entry): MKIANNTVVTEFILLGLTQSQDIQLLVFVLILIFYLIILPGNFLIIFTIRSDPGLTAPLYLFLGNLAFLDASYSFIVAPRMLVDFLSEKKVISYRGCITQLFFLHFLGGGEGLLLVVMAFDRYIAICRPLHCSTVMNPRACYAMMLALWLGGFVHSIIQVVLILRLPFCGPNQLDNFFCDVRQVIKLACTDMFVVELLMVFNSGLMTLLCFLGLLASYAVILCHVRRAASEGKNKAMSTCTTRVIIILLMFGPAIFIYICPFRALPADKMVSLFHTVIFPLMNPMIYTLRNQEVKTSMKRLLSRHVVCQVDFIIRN
How it was run: as §1

OR4N5 (Homo sapiens) = molecular target: T6, OR4N5 (Homo sapiens) (UniProt Q8IXE1)
T6 sequence (whole entry): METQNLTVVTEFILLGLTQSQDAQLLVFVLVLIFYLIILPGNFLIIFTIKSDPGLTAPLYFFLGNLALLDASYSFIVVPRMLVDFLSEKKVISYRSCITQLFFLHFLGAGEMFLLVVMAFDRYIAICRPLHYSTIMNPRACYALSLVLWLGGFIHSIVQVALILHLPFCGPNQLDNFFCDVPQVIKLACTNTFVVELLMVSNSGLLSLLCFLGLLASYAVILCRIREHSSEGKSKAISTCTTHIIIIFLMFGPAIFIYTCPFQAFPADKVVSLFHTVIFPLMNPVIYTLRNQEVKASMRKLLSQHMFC
How it was run: as §1

OR4P4 (Homo sapiens) = molecular target: T7, OR4P4 (Homo sapiens) (UniProt Q8NGL7)
T7 sequence (whole entry): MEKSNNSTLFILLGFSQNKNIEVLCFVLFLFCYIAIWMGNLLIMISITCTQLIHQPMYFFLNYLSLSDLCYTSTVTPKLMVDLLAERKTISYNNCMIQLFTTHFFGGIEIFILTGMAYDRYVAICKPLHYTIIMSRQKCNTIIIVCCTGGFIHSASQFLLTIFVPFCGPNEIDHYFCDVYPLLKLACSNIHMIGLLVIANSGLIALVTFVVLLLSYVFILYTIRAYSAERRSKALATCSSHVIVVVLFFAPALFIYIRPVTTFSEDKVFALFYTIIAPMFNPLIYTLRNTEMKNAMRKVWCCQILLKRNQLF
How it was run: as §1

OR4Q2 (Homo sapiens) = OR4Q2 (Homo sapiens) (UniProt P0C623)
Sequence of OR4Q2 (Homo sapiens) (P0C623 as listed by the source): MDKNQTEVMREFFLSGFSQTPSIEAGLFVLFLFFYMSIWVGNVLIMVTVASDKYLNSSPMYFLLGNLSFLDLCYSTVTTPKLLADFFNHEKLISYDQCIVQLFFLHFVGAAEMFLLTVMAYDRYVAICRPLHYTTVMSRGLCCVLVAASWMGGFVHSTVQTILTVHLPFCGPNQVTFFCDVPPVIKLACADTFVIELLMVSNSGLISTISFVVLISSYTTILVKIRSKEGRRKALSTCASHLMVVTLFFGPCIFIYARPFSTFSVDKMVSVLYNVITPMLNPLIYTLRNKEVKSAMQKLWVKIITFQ
How it was run: as §1

OR4Q3 (Homo sapiens) = molecular target: T8, OR4Q3 (Homo sapiens) (UniProt Q8NH05)
T8 sequence (whole entry): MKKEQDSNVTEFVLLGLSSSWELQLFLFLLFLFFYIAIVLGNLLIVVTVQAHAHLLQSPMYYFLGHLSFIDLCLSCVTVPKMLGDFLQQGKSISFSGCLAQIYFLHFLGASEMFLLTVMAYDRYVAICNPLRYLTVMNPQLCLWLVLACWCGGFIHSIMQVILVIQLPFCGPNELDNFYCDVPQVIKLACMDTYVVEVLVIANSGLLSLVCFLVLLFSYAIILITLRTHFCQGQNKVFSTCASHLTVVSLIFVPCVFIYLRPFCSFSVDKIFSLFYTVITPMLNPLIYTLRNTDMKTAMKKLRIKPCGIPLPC
How it was run: as §1

OR4S1 (Homo sapiens) = molecular target: T9, OR4S1 (Homo sapiens) (UniProt Q8NGB4)
T9 sequence (whole entry): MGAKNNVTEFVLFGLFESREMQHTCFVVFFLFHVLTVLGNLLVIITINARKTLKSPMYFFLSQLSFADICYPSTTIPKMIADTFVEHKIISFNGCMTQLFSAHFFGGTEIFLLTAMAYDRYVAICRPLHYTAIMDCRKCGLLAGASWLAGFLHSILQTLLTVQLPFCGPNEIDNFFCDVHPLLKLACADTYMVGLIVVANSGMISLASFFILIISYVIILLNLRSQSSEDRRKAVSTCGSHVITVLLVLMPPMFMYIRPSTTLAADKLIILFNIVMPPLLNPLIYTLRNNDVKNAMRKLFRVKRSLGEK
How it was run: as §1

OR4KH = test system: T10, OR4KH
T10 sequence (whole entry): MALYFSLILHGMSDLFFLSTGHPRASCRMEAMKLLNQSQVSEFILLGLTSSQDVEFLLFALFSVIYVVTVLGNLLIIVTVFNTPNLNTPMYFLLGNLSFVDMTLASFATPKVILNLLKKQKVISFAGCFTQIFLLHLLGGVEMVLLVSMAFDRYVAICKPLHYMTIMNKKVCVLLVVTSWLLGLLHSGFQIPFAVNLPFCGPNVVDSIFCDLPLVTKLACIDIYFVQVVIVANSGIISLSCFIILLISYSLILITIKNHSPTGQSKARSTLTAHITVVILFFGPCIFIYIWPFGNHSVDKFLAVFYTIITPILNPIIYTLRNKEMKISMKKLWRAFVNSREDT
How it was run: as §1

OR4L1 = test system: T11, OR4L1
T11 sequence (whole entry): T1 sequence (whole entry) with R52S
How it was run: as §1

OR4M1 H277N V279L L284H = test system: T12, OR4M1 H277N V279L L284H
T12 sequence (whole entry): T2 sequence (whole entry) with H277N, V279L, L284H
How it was run: as §1

OR4N2 A57V I76T = test system: T13, OR4N2 A57V I76T
T13 sequence (whole entry): T4 sequence (whole entry) with A57V, I76T
How it was run: as §1

OR4N2 R260C F279L R290H = test system: T14, OR4N2 R260C F279L R290H
T14 sequence (whole entry): T4 sequence (whole entry) with R260C, F279L, R290H
How it was run: as §1

OR4N2 [1] = test system: T15, OR4N2
T15 sequence (whole entry): T4 sequence (whole entry) with I76T
How it was run: as §1

OR4Q3 T135A = test system: T16, OR4Q3 T135A
T16 sequence (whole entry): T8 sequence (whole entry) with T135A
How it was run: as §1

OR4N2 [2] = test system: OR4N2; remark: listed apart in the source
How it was run: as §1
Target sequence in this assay (as listed by the source): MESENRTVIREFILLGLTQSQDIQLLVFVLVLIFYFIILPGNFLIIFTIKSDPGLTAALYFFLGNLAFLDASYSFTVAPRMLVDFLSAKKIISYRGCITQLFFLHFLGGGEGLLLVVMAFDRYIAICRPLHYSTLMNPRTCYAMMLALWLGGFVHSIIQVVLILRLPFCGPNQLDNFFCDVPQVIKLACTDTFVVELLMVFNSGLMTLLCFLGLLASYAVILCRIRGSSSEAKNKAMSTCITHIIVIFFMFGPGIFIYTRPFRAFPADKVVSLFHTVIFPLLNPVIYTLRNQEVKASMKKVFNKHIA

Measured: odorant receptor agonist call;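 further: active if original authors judged signal statistically different from baseline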

CC1CCCCCCCCCCCCC(=O)C1 (centres undefined)
not listed: OR4KH | OR4L1 | OR4M1 H277N V279L L284H | OR4N2 A57V I76T | OR4N2 R260C F279L R290H | OR4N2 [1] | OR4Q3 T135A | OR4N2 [2]
inactive: all other assays above

CCC1OC(C)=C(O)C1=O (centres undefined)
not listed: OR4M2B (Homo sapiens) | OR4N4C (Homo sapiens) | OR4Q2 (Homo sapiens) | OR4N2 [2]
inactive: all other assays above

CCCCCCC=CCCC=O
not listed: OR4M2B (Homo sapiens) | OR4N4C (Homo sapiens) | OR4Q2 (Homo sapiens) | OR4KH | OR4N2 [2]
inactive: all other assays above

CCCC(S)CCOC(C)=O (centres undefined)
not listed: OR4M2B (Homo sapiens) | OR4N4C (Homo sapiens) | OR4Q2 (Homo sapiens) | OR4N2 [2]
inactive: all other assays above

CCCCC(S)C(C)CO (centres undefined)
inactive: OR4L1 (Homo sapiens) | OR4M1 (Homo sapiens) | OR4M2 (Homo sapiens) | OR4N2 (Homo sapiens) | OR4N4 (Homo sapiens) | OR4N5 (Homo sapiens) | OR4P4 (Homo sapiens) | OR4Q3 (Homo sapiens) | OR4S1 (Homo sapiens)

CC1=NC(C)C(C)S1 (centres undefined)
not listed: OR4M2B (Homo sapiens) | OR4N4C (Homo sapiens) | OR4Q2 (Homo sapiens) | OR4N2 [2]
inactive: all other assays above

CC1=C(O)C(=O)OC1C (centres undefined)
not listed: OR4M2B (Homo sapiens) | OR4N4C (Homo sapiens) | OR4Q2 (Homo sapiens) | OR4N2 [2]
inactive: all other assays above

CCC(S)C(C)CO (centres undefined)
inactive: OR4L1 (Homo sapiens) | OR4M1 (Homo sapiens) | OR4M2 (Homo sapiens) | OR4N2 (Homo sapiens) | OR4N4 (Homo sapiens) | OR4N5 (Homo sapiens) | OR4P4 (Homo sapiens) | OR4Q3 (Homo sapiens) | OR4S1 (Homo sapiens)

O=c1ccc2ccccc2o1
inactive: OR4N2 (Homo sapiens) | OR4N2 [2] | OR4N2 [1]

CC(=O)c1c(C)c([N+](=O)[O-])c(C(C)(C)C)c([N+](=O)[O-])c1C
not listed: OR4KH | OR4L1 | OR4M1 H277N V279L L284H | OR4N2 A57V I76T | OR4N2 R260C F279L R290H | OR4N2 [1] | OR4Q3 T135A | OR4N2 [2]
inactive: all other assays above

CC(CO)CS (centres undefined)
inactive: OR4L1 (Homo sapiens) | OR4M1 (Homo sapiens) | OR4M2 (Homo sapiens) | OR4N2 (Homo sapiens) | OR4N4 (Homo sapiens) | OR4N5 (Homo sapiens) | OR4P4 (Homo sapiens) | OR4Q3 (Homo sapiens) | OR4S1 (Homo sapiens)

Cc1cnc(C)c(C)n1
not listed: OR4M2B (Homo sapiens) | OR4N4C (Homo sapiens) | OR4Q2 (Homo sapiens) | OR4N2 [2]
inactive: all other assays above

CCCCCC(S)C(C)CO (centres undefined)
inactive: OR4L1 (Homo sapiens) | OR4M1 (Homo sapiens) | OR4M2 (Homo sapiens) | OR4N2 (Homo sapiens) | OR4N4 (Homo sapiens) | OR4N5 (Homo sapiens) | OR4P4 (Homo sapiens) | OR4Q3 (Homo sapiens) | OR4S1 (Homo sapiens)

CC1=C(O)C(=O)C(C)O1 (centres undefined)
not listed: OR4M2B (Homo sapiens) | OR4N4C (Homo sapiens) | OR4Q2 (Homo sapiens) | OR4N2 [2]
inactive: all other assays above

CCCCCC(=O)C(C)C(C)=O (centres undefined)
inactive: OR4L1 (Homo sapiens) | OR4M1 (Homo sapiens) | OR4M2 (Homo sapiens) | OR4N2 (Homo sapiens) | OR4N4 (Homo sapiens) | OR4N5 (Homo sapiens) | OR4P4 (Homo sapiens) | OR4Q3 (Homo sapiens) | OR4S1 (Homo sapiens)

CCC1OC(=O)C(O)=C1C (centres undefined)
not listed: OR4M2B (Homo sapiens) | OR4N4C (Homo sapiens) | OR4Q2 (Homo sapiens) | OR4N2 [2]
inactive: all other assays above
